Experimental data published in ChEMBL document CHEMBL3992553, “New nitrofurans amenable by isocyanide multicomponent chemistry are active against multidrug-resistant and poly-resistant Mycobacterium tuberculosis” (Bioorg Med Chem, 2017).
≈ marks a conversion by molar mass, not a printed value.

Tests used:
[1] = test system: Mycobacterium tuberculosis; assay: Antimycobacterial activity against Mycobacterium tuberculosis H37Rv after 7 days by microbroth dilution method; format: functional; conditions: 168 h
Outline: (§1)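 REMA. 3-week H37Rv culture (2nd generation on Löwenstein–Jensen) vortexed with glass beads, set to 1.0 McFarland in 7H9, diluted 20-fold in 7H9 + OADC. 2-fold dilutions, final 1.6–400 µg/mL, 200 µL wells. 7 days at 35 °C, then resazurin 18 h. Fluorescence ex 520/em 590. MIC where signal plateaued or matched the 1% population control (t test).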

[2] = test system: Klebsiella pneumoniae; assay: Antibacterial activity against Klebsiella pneumoniae DSM 11678 after 18 hrs; format: functional; conditions: DSM 11678, 18 h
Outline: (§2)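 Broth microdilution MIC. Gram-negatives grown overnight at 37 °C in Müller-Hinton broth + 1% glucose, pH 7.2; Gram-positives in trypticase soy broth with yeast extract, pH 7.2. Inoculum 5×10^5 cfu/mL final. Serial dilutions from 100 µM down to 0.2 µM, DMSO ≤1%. 18 h at 37 °C, moist; OD600. MIC = lowest concentration completely suppressing growth.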

[3] = test system: Mycobacterium tuberculosis; assay: Antimycobacterial activity against Mycobacterium tuberculosis H37Rv after 7 days by REMA; format: functional; conditions: 168 h; outline: as §1
[4] = test system: MCF7; assay: (§3) Cytotoxicity against human MCF7 cells assessed as reduction in cell viability after 5 days by WST1 assay; format: cell-based; conditions: Homo sapiens, MCF7, 120 h
Outline: (§4)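 MCF-7 cells, 3000 per well, in RPMI + 5% FBS, 0.5% NEAA, 0.5% GlutaMAX and insulin 5 µg/mL. Exposed to serially diluted compound for 5 days. WST-1 incubation 2 h at 37 °C, absorbance read at 450 nm (reference 600 nm). Viability given as % of controls.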

[5] = as §3; format: cell-based; conditions: human, MCF7 cells; outline: as §4
[6] = test system: KB 3-1; assay: (§5) Cytotoxicity against human KB-3-1 cells assessed as reduction in cell viability after 5 days by WST1 assay; format: cell-based; conditions: Homo sapiens, KB 3-1, 120 h
Outline: (§6)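 KB-3-1 or L929 cells, 1500 per well, in DMEM + 5% FBS. Exposed to serially diluted compound for 5 days. WST-1 added, plates incubated at 37 °C (20 min for KB-3-1), absorbance read at 450 nm (reference 600 nm). Viability given as % of controls.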

[7] = as §5; format: cell-based; conditions: human, KB-3-1 cells; outline: as §6
[8] = (§7) Cytotoxicity against mouse L929 cells assessed as reduction in cell viability after 5 days by WST1 assay; format: cell-based; conditions: mouse, L929 cells; outline: as §6
[9] = test system: L929; assay: as §7; format: cell-based; conditions: Mus musculus, L929, 120 h; outline: as §6
[10] = test system: Staphylococcus aureus; assay: Antibacterial activity against methicillin-resistant Staphylococcus aureus RKI 11-02670 after 18 hrs; format: functional; conditions: RKI 11-02670, 18 h; outline: as §2
[11] = test system: Escherichia coli; assay: Growth inhibition of Escherichia coli DSM 1116 at 100 uM after 18 hrs relative to control; format: functional; conditions: DSM 1116, 18 h, read-out: GI
Outline: (§8)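 Gram-negative culture grown overnight at 37 °C in Müller-Hinton broth + 1% glucose, pH 7.2, then tested at 5×10^5 cfu/mL final. Compound at 100 µM from DMSO stock, DMSO ≤1%. Incubated 18 h at 37 °C under moist conditions. OD600 read; value reported as % growth inhibition.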

[12] = test system: Acinetobacter baumannii; assay: Antibacterial activity against Acinetobacter baumannii DSM 30007 after 18 hrs; format: functional; conditions: DSM 30007, 18 h; outline: as §2
[13] = Cytotoxicity against human FS4-LTM cells assessed as reduction in cell viability after 24 hrs by WST1 assay; format: cell-based; conditions: for IC50: Homo sapiens, FS4-LTM, 24 h; for IC90 at 24 h: human, FS4-LTM cells
Outline: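 FS4-LTM conditionally immortalized human fibroblasts, kept without doxycycline for primary-like behaviour, in DMEM + 5% FBS. Exposed to serially diluted compound for 24 h. WST-1 added, plates incubated at 37 °C, absorbance read at 450 nm (reference 600 nm). Viability given as % of controls set to 100%.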

[14] = test system: Enterococcus faecium; assay: Antibacterial activity against Enterococcus faecium DSM 20477 after 18 hrs; format: functional; conditions: DSM 20477, 18 h; outline: as §2
[15] = test system: Pseudomonas aeruginosa; assay: Growth inhibition of Pseudomonas aeruginosa PA7 DSM 24068 at 100 uM after 18 hrs relative to control; format: functional; conditions: PA7 DSM 24068, 18 h, read-out: GI; outline: as §8
[16] = test system: Staphylococcus aureus; assay: Antibacterial activity against methicillin-resistant Staphylococcus aureus DSM 11822 after 18 hrs; format: functional; conditions: DSM 11822, 18 h; outline: as §2
[17] = test system: Pseudomonas aeruginosa; assay: Antibacterial activity against Pseudomonas aeruginosa PA7 DSM 24068 after 18 hrs; format: functional; conditions: PA7 DSM 24068, 18 h; outline: as §2
[18] = test system: Escherichia coli; assay: Antibacterial activity against Escherichia coli DSM 1116 after 18 hrs; format: functional; conditions: DSM 1116, 18 h; outline: as §2
[19] = test system: Staphylococcus aureus; assay: Antibacterial activity against Staphylococcus aureus MLS16 MTCC 2940 after 24 hrs by well diffusion method; format: functional; conditions: MLS16 MTCC 2940, 24 h
[20] = test system: Bacillus subtilis; assay: Antibacterial activity against Bacillus subtilis MTCC 121 after 24 hrs by well diffusion method; format: functional; conditions: MTCC 121, 24 h

SMILES | MIC [2] | MIC [3] [µM] | EC50 [10] | MIC [10] | inhibition of growth at 100 µM [11] [%] | MIC [12] | MIC [14] | inhibition of growth at 100 µM [15] [%] | MIC [16] [µM] | further results
O=[N+]([O-])c1ccc(C2=NOC(c3ccc(N4CCC(Oc5ccc(OC(F)(F)F)cc5)CC4)c(F)c3)C2)o1 (stereo not given) | – | – | – | – | – | – | – | – | – | MIC [1]: 0.001 µg/mL (≈ 0.00187 µM)
CC1(C(=O)NC2CCCCC2)CCCC(=O)N1/N=C/c1ccc([N+](=O)[O-])o1 (stereo not given) | > 100 µM | 33 (≈ 12.4 µg/mL) | 70 µM | 100 µM | 81 | > 100 µM | > 100 µM | 88 | 100 (≈ 37.6 µg/mL) | IC50 [4]: 19 µM; IC90 at 120 h [5]: 100 µM; IC50 [6]: 61 µM; IC90 at 120 h [7]: 100 µM; IC90 at 120 h [8]: > 100 µM; IC50 [9]: 50 to 50.2 µM; IC50 [13]: 19.3 to 100 µM; IC90 at 24 h [13]: ≥ 100 µM
CC1(C(=O)NCc2ccccc2)COCC(=O)N1/N=C/c1ccc([N+](=O)[O-])o1 (stereo not given) | – | 65 (≈ 25.1 µg/mL) | 77 µM | 100 µM | 83 | – | > 100 µM | 86 | 100 (≈ 38.6 µg/mL) | –
CC1(C(=O)NC2CCCCC2)CCC(=O)N1/N=C/c1ccc([N+](=O)[O-])o1 (stereo not given) | – | 70 (≈ 25.4 µg/mL) | 79 µM | ≥ 100 µM | 85 | – | > 100 µM | 90 | > 100 | –
CC(C)(C)NC(=O)C1(C)COCC(=O)N1/N=C/c1ccc([N+](=O)[O-])o1 (stereo not given) | > 100 µM | > 100 | 50 µM | > 100 µM | – | > 100 µM | > 100 µM | – | > 100 | EC50 [2]: > 100 µM; EC50 [17]: > 100 µM; MIC [17]: > 100 µM; EC50 [18]: > 100 µM; MIC [18]: > 100 µM; EC50 [12]: > 100 µM; EC50 [14]: > 100 µM
CC1(C(=O)NCc2ccccc2)CCC(=O)N1/N=C/c1ccc([N+](=O)[O-])o1 (stereo not given) | – | > 100 | 67 µM | 95 µM | 85 | – | > 100 µM | 90 | 95 (≈ 35.2 µg/mL) | –
CC(C)(C)NC(=O)C1(C)CCCC(=O)N1/N=C/c1ccc([N+](=O)[O-])o1 (stereo not given) | – | 71 (≈ 24.9 µg/mL) | 76 µM | 100 µM | 83 | – | > 100 µM | 85 | 100 (≈ 35 µg/mL) | –
CC1(C(=O)NCc2ccccc2)CSCC(=O)N1/N=C/c1ccc([N+](=O)[O-])o1 (stereo not given) | > 100 µM | > 100 | 64 µM | > 100 µM | – | > 100 µM | > 100 µM | – | > 100 | EC50 [2]: > 100 µM; EC50 [17]: > 100 µM; MIC [17]: > 100 µM; EC50 [18]: > 100 µM; MIC [18]: > 100 µM; EC50 [12]: > 100 µM; EC50 [14]: > 100 µM
O=C(O)c1cn(C2CC2)c2cc(N3CCNCC3)c(F)cc2c1=O [CIPROFLOXACIN] | 0.07 µg/mL | – | – | – | – | 0.2 µg/mL | 8 µg/mL | – | – | EC50 [2]: 0.05 µg/mL; EC50 [18]: 0.01 µg/mL; EC50 [12]: 0.2 µg/mL; EC50 [14]: 2.29 µg/mL
NCC[C@H](O)C(=O)N[C@@H]1C[C@H](N)[C@@H](O[C@H]2O[C@H](CN)[C@@H](O)[C@H](O)[C@H]2O)[C@H](O)[C@H]1O[C@H]1O[C@H](CO)[C@@H](O)[C@H](N)[C@H]1O [AMIKACIN] | – | – | – | – | – | – | – | – | – | EC50 [17]: 3.8 µg/mL; MIC [17]: 4.5 µg/mL
CC1(C(=O)NCc2ccccc2)CCCC(=O)N1/N=C/c1ccc([N+](=O)[O-])o1 (stereo not given) | – | 65 (≈ 25 µg/mL) | 75 µM | 100 µM | 87 | – | > 100 µM | 85 | 100 (≈ 38.4 µg/mL) | –
CC(C)(C)NC(=O)C1(C)CCC(=O)N1/N=C/c1ccc([N+](=O)[O-])o1 (stereo not given) | – | > 100 | 91 µM | > 100 µM | 86 | – | > 100 µM | 92 | > 100 | –
CC1(C(=O)NCc2ccc(Cl)cc2)CCC(=O)N1/N=C/c1ccc([N+](=O)[O-])o1 (stereo not given) | – | > 100 | > 100 µM | > 100 µM | 82 | – | > 100 µM | 89 | > 100 | –
CC1(C(=O)NC2CCCCC2)COCC(=O)N1/N=C/c1ccc([N+](=O)[O-])o1 (stereo not given) | – | 66 (≈ 25 µg/mL) | 75 µM | 100 µM | 84 | – | > 100 µM | 90 | 100 (≈ 37.8 µg/mL) | –
CC1(C(=O)NC2CCCCC2)CN(S(=O)(=O)c2ccccc2[N+](=O)[O-])CC(=O)N1/N=C/c1ccc([N+](=O)[O-])o1 (stereo not given) | > 100 µM | 22 (≈ 12.4 µg/mL) | 75 µM | 100 µM | 88 | > 100 µM | > 100 µM | 85 | 100 (≈ 56.3 µg/mL) | IC50 [4]: 12 µM; IC90 at 120 h [5]: > 100 µM; IC50 [6]: 26.7 to 27 µM; IC90 at 120 h [7]: > 100 µM; IC90 at 120 h [8]: > 100 µM; IC50 [9]: 22.9 to 100 µM; IC50 [13]: 12 to 100 µM; IC90 at 24 h [13]: > 100 µM
CC1(C(=O)NC2CCCCC2)CSCC(=O)N1/N=C/c1ccc([N+](=O)[O-])o1 (stereo not given) | > 100 µM | 32 (≈ 12.6 µg/mL) | 55 µM | 100 µM | 84 | > 100 µM | > 100 µM | 91 | 100 (≈ 39.4 µg/mL) | IC50 [4]: 8.7 µM; IC90 at 120 h [5]: > 100 µM; IC50 [6]: 16 µM; IC90 at 120 h [7]: 100 µM; IC90 at 120 h [8]: > 100 µM; IC50 [9]: 50 µM; IC50 [13]: 8.7 to 100 µM; IC90 at 24 h [13]: ≥ 100 µM
CC1(C(=O)NC2CCCCC2)CN(S(C)(=O)=O)CC(=O)N1/N=C/c1ccc([N+](=O)[O-])o1 (stereo not given) | > 100 µM | 55 (≈ 25.1 µg/mL) | 35.7 µM | > 100 µM | – | > 100 µM | > 100 µM | – | > 100 | EC50 [2]: > 100 µM; EC50 [17]: > 100 µM; MIC [17]: > 100 µM; EC50 [18]: > 100 µM; MIC [18]: > 100 µM; EC50 [12]: > 100 µM; EC50 [14]: > 100 µM
CC1(C(=O)NCc2ccc(Cl)cc2)CCCC(=O)N1/N=C/c1ccc([N+](=O)[O-])o1 (stereo not given) | – | > 100 | 75 µM | 100 µM | 84 | – | > 100 µM | 98 | 100 (≈ 41.9 µg/mL) | –
CC(=O)NC[C@H]1CN(c2ccc(N3CCOCC3)c(F)c2)C(=O)O1 [LINEZOLID] | – | – | 0.25 µg/mL | 0.62 µg/mL | – | – | – | – | – | –
O=C(NCc1cn(-c2ccccc2)nn1)c1ccc([N+](=O)[O-])o1 | – | – | – | – | – | – | – | – | – | MIC [19]: 1.9 µg/mL (≈ 6.06 µM); MIC [20]: 7.8 µg/mL (≈ 24.9 µM)
